# EBNA-1 inh = blocks EBNA-1 binding to DNA; EBNA-1 DNA binding, fluorescence polarization; inhibition, % at 14.8 µM; 0.34% of 300,000 active; AID 1950; in the data active means inhibition above about 28%
# DNA FID counter = counter-screen for HCV NS3 helicase inhibitors: DNA intercalator displacement. 0.17% of 290,000 active. DNA fluorescent intercalator displacement, fluorescence. inhibition, % at 7.9 µM; in the data active means inhibition above about 37%;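 further: 0% = vehicle and 100% = reference compound; higher means more ethidium bromide displaced from hairpin DNA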
# HCV NS3 hel inh = blocks Hepatitis C virus NS3 helicase unwinding; inhibition, % at 10.9 µM; NS3 helicase DNA unwinding, Cy5 molecular beacon fluorescence; AID 1800; 0.56% of 290,000 active;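 active means inhibition above the mean of all tested compounds plus 3 SD, set per campaign, cut at about 35% in these data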;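 further: 0% = DMSO wells and 100% = thioflavine S control wells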
#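 System: NS3 helicase fragment of HCV / Schedule: 1 h at 25 °C / Control set: DMSO alone as 0% and 110 µM thioflavine S as 100% / Reagent: Cy5/quencher beacon DNA duplex and ATP to start / Technique: Cy5 fluorescence / Replication: singlicate / Evaluation: % inhibition of end-to-start signal ratio versus controls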
# GRIN3A LBD mod = modulators (binders) of human NR3A ligand-binding domain; NR3A LBD differential scanning fluorimetry, Tm shift; 0% = protein alone, 100% = glycine-bound protein; Tm shift relative to glycine control, % at 25 µM; 2.5% of 340,000 active;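 active means melting temperature shift of at least 10% of the positive control shift, at one fixed dose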
# FGF22 binding = shifts melting point of recombinant human FGF22; recombinant FGF22 thermal shift, SYPRO orange fluorescence; percent of sucrose octasulfate shift, DMSO zero; AID 651658; Q9HCT0; 1.5% of 340,000 active; activity (Tm shift, normalised), % at 9.99 µM;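 active means mean Tm shift, scaled 0 neutral to 100 positive control, at about 1.3% or above, every replicate too, limit read from the data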
# Target sequence (Q9HCT0 whole entry, looked up): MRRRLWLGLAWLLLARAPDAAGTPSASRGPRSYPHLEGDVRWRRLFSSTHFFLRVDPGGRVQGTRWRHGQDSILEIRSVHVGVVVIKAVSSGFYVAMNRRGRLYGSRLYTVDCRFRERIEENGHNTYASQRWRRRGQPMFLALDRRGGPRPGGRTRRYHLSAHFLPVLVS
# ZTA DNA inh = ZTA (EBV) inhibition in EBNA-1 counter-screen; AID 2234; ZTA-DNA binding, fluorescence polarization; inhibition, % at 11 µM; 0.15% of 320,000 active; P03206; in the data active means inhibition above about 33%
# Target sequence (P03206 whole entry, looked up): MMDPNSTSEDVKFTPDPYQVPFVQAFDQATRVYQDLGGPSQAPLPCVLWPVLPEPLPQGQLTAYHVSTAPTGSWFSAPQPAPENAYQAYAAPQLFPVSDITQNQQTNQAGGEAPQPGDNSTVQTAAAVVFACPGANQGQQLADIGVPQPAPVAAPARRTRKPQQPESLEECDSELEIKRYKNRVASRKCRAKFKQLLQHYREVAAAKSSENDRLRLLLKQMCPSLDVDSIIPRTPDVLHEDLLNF
# EBNA-1 confirm = EBNA-1 (EBV) inhibition, confirmation | 35% of 830 active | AID 2292 | inhibition, % at 14.8 µM | shares compounds with EBNA-1 inh | Recombinant EBNA-1 DBD, Cy5-DNA fluorescence polarization;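 active means mean inhibition across replicates above a set limit taken from the earlier primary screen, cut at about 28% in these data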;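 further: plate controls were EBNA-1 protein with DMSO for no effect and wells lacking EBNA-1 for full effect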
# ZTA DNA inh trip = ZTA (EBV) inhibition, triplicate counter-screen; shares compounds with EBNA-1 inh; Zta-ZRE DNA binding, Cy5 fluorescence polarization; inhibition, % at 11.1 µM; 830 tested, under 10 active; AID 2328;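 active means mean inhibition over triplicates above a set limit taken from the primary EBNA-1 screen, cut at about 37% in these data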;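 further: purified full length Zta protein with Cy5 labeled ZRE DNA probe; 0% = Zta with DMSO and 100% = wells lacking Zta protein; inhibitors lower polarization by freeing the labeled DNA probe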
# * marks the source's active call; other numbers are inactive results; / = not tested or not shown. Sampled rows, rich in hits. Any-hit rate of the full collection: about 3.6%.
SMILES,EBNA-1 inh,DNA FID counter,HCV NS3 hel inh,GRIN3A LBD mod,FGF22 binding,ZTA DNA inh,EBNA-1 confirm,ZTA DNA inh trip
COCC#Cc1ccc([C@@H]2[C@H](CO)N3C(=O)CN(C(=O)c4ccncc4)C[C@@H]23)cc1,/,/,/,/,0,/,/,/
COc1ccccc1CNC(=O)c1ccc2nc3[nH]c4ccccc4c3nc2c1,65*,-3,-18,-8,0,8,67*,-10
O=c1/c(=C\c2cc([N+](=O)[O-])cc([N+](=O)[O-])c2O)sc2nc3ccccc3n12,27*,-15,17,31*,/,7,28*,25
O=C(NCc1ccc2c(c1)OCO2)C12CN(Cc3ccccc3)CC1C(c1cccc([N+](=O)[O-])c1)=NO2 (configuration not stated),174*,-6,-6,0,0,11,-21,-5
Cn1nnnc1SCc1ccc(C(=O)Nc2ccc(Br)cc2)cc1,39*,-1,0,0,/,7,18,1
COc1cccc(NC(=O)C2CCCN(S(=O)(=O)c3ccc(-n4cnnn4)cc3)C2)c1 (configuration not stated),55*,2,-14,-1,/,-14,24,3
Cc1nc(Nc2cccc(Cl)c2)c2oc3ccccc3c2n1,29*,-8,-25,36*,0,4,-4,11
Cc1cc(C)cc(NC(=O)C2CCCN(S(=O)(=O)c3c(C)noc3C)C2)c1 (configuration not stated),44*,-30,1,1,0,-5,3,2
Cc1c(C(=O)NCc2ccc3c(c2)OCO3)sc2nc(-c3ccc(F)cc3)cn12,37*,0,-2,-1,0,-5,8,4
C=CCn1c(=NC(=O)c2cc(-c3cccs3)nc3ccccc23)sc2cc(S(N)(=O)=O)ccc21,29*,-12,14,28*,0,7,22,10
C/C(=N/NC(=O)c1ccncc1)c1ccc(NC(=O)c2ccc(Cl)cc2Cl)cc1,37*,-30,12,1,0,2,31*,9
CC(=O)Nc1ccc(NC(=O)c2cc(=O)c3ccc(C)cc3o2)cc1,5,-17,-10,-2,0,19,/,/
O=C(C[C@@H]1CC[C@H](NC(=O)Nc2ccc3c(c2)OCO3)[C@@H](CO)O1)NCCCN1CCOCC1,/,/,/,/,0,/,/,/
Cc1ccc(C(C(=O)NCC2CCCO2)N(Cc2ccccc2F)C(=O)Cn2nnc(-c3cccs3)n2)cc1 (configuration not stated),37*,-25,-2,4,/,-10,-1,0
Cc1onc(-c2c(Cl)cccc2Cl)c1C(=O)NC(=S)Nc1sc2c(c1C(N)=O)CCC(C)C2 (configuration not stated),34*,-2,5,30*,0,15,28*,3
Cc1ccc(NC(=O)CCCN2C(=O)c3cccc4cccc(c34)C2=O)cc1,55*,-3,5,2,0,12,9,8
COc1ccc(/C=C/C(=O)c2c(C)nc3ccccn23)cc1,69*,-6,-9,1,/,-7,40*,-1
Cc1[nH]c2ccccc2c1/C=C/C(=O)c1ccncc1,38*,-1,14,5,0,-3,9,-4
Cc1noc(C)c1S(=O)(=O)Nc1cccc2c1O[C@@H](CN(C)C(=O)NC1CCCCC1)[C@@H](C)CN([C@@H](C)CO)C2=O,/,/,/,/,0,/,/,/
CO[C@@H]1CN(C)C(=O)c2ccc(NC(C)=O)cc2OC[C@H](C)N(Cc2ccc(F)cc2)C[C@@H]1C,/,/,/,/,0,/,/,/
O=C1CC(SC(=NCc2ccc3c(c2)OCO3)Nc2ccccc2)C(=O)N1c1ccccc1 (configuration not stated),44*,-6,-4,3,/,8,-12,-9
COc1ccc(CC(=O)Nc2ccc3c(C)cc(=O)oc3c2)cc1OC,40*,-4,-7,2,/,-9,8,0
COCC(=O)N1[C@H](CO)[C@@H](c2ccccc2)C12CN(C(=O)NC1CCCCC1)C2,/,/,/,/,0,/,/,/
COCCN(C[C@H]1N[C@H](CO)[C@@H]1c1ccc(-c2ccc(F)cc2)cc1)C(C)=O,/,/,/,/,0,/,/,/
CC(C)C(=O)Nc1cccc(-c2csc(-c3ccccc3)n2)c1,-11,-11,-7,4,0,-15,/,/
SMILES,EBNA-1 inh,DNA FID counter,HCV NS3 hel inh,GRIN3A LBD mod,FGF22 binding,ZTA DNA inh,EBNA-1 confirm,ZTA DNA inh trip
COc1ccc(C(=O)Nc2ccc(C3(C#N)CCCC3)cc2)cc1,56*,9,-1,-21,0,18,13,2
COc1cccc(OC)c1C(=O)Nc1nc2cc3c(cc2s1)OCO3,33*,-10,0,-1,0,-3,60*,7
COc1ccc(CN2CC(C(=O)N3CCOCC3)CC2=O)cc1 (configuration not stated),47*,0,-2,0,/,-3,-13,-26
O=C(NCC1OCCc2ccccc21)c1ccc(NC(=O)c2ccc(Cl)cc2Cl)cc1 (configuration not stated),70*,1,-1,18*,/,4,47*,-2
CCNC(=O)Nc1ccc2c(c1)C(=O)N(C)[C@@H]1CC[C@H](CC(=O)NCCN3CCCC3)O[C@H]1CO2,/,/,/,/,0,/,/,/
C[C@@H]1CN([C@@H](C)CO)C(=O)c2cc(NS(=O)(=O)c3ccc(Cl)cc3)ccc2O[C@@H]1CN(C)C,/,/,/,/,0,/,/,/
CN1C(=O)c2cc(NC(=O)c3ccccc3F)ccc2OC[C@@H]2O[C@H](CC(=O)NCc3ccc4c(c3)OCO4)CC[C@H]21,/,/,/,/,0,/,/,/
C[C@H](CO)N1C[C@H](C)[C@H](CN(C)Cc2ccc3c(c2)OCO3)Oc2ccc(NS(=O)(=O)c3cn(C)cn3)cc2CC1=O,/,/,/,/,0,/,/,/
CO[C@@H]1CN(C)C(=O)c2cc(NC(=O)C3CCC3)ccc2OC[C@@H](C)N(S(=O)(=O)c2ccc(Cl)cc2)C[C@H]1C,/,/,/,/,0,/,/,/
Cn1c(O)c(N=NC(=O)c2cc(-c3cccs3)nc3ccccc23)c2ccccc21,109*,0,4,-8,/,-17,82*,-8
Cc1noc(C)c1S(=O)(=O)Nc1ccc2c(c1)CC(=O)N([C@H](C)CO)C[C@H](C)[C@H](CN(C)S(C)(=O)=O)O2,/,/,/,/,0,/,/,/
Cc1ccc(CC(=O)NCC(O)c2ccccc2)cc1 (configuration not stated),14,-2,-7,-1,0,17,/,/
CCC(=O)Nc1cccc(NC(=S)NC(=O)c2cc3ccccc3o2)c1,31*,-3,2,-5,0,2,12,16
O=[N+]([O-])c1ccccc1NCCNc1ncc(C(F)(F)F)cc1Cl,62*,7,3,-22,/,25,53*,11

# Screening data: PubChem, several laboratories
